According to ChEMBL document CHEMBL3864121, “Development of ebsulfur analogues as potent antibacterials against methicillin-resistant Staphylococcus aureus” (Bioorg Med Chem, 2016):
In brackets after ≈: the same amount, converted by molar mass.

Tests used:
Assay type in all cases: functional
Staphylococcus aureus [1] = assay: Antibacterial activity against methicillin-resistant Staphylococcus aureus 2 measured after overnight incubation by broth double-dilution method
Method in brief: (§1)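 MIC by broth double-dilution in liquid Mueller-Hinton medium. Values are reported in µg/mL.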

Enterococcus = assay: Antibacterial activity against Vancomycin-resistant Enterococcus measured after overnight incubation by broth double-dilution method; method in brief: as §1
Staphylococcus aureus [2] = assay: Antibacterial activity against methicillin-resistant Staphylococcus aureus C7 measured after overnight incubation by broth double-dilution method; method in brief: as §1
Staphylococcus aureus [3] = assay: Antibacterial activity against methicillin-resistant Staphylococcus aureus NRS51 measured after overnight incubation by broth double-dilution method; method in brief: as §1
[4] = system: Staphylococcus epidermidis; assay: Antibacterial activity against Staphylococcus epidermidis ATCC 35984 measured after overnight incubation by broth double-dilution method; conditions: RP62A
Method in brief: (§2)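 MIC by broth double-dilution in Mueller-Hinton medium. Re-testing at the time-kill inoculum used 1×10^6 CFU/mL.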

Staphylococcus aureus [5] = assay: Antibacterial activity against methicillin-resistant Staphylococcus aureus C1 measured after overnight incubation by broth double-dilution method; method in brief: as §1
Staphylococcus aureus [6] = assay: Antibacterial activity against methicillin-resistant Staphylococcus aureus C19 measured after overnight incubation by broth double-dilution method; method in brief: as §1
Staphylococcus aureus [7] = assay: Antibacterial activity against methicillin-resistant Staphylococcus aureus USA600 measured after overnight incubation by broth double-dilution method; method in brief: as §1
Staphylococcus aureus [8] = assay: Antibacterial activity against methicillin-resistant Staphylococcus aureus G14 measured after overnight incubation by broth double-dilution method; method in brief: as §1
Staphylococcus aureus [9] = assay: Antibacterial activity against methicillin-sensitive Staphylococcus aureus ATCC 25923 measured after overnight incubation by broth double-dilution method; method in brief: as §1
Staphylococcus aureus [10] = assay: Antibacterial activity against methicillin-resistant Staphylococcus aureus S24 measured after overnight incubation by broth double-dilution method; method in brief: as §1
Staphylococcus aureus [11] = assay: Antibacterial activity against methicillin-resistant Staphylococcus aureus 1 measured after overnight incubation by broth double-dilution method; method in brief: as §1
Staphylococcus aureus [12] = assay: Antibacterial activity against methicillin-resistant Staphylococcus aureus G6 measured after overnight incubation by broth double-dilution method; method in brief: as §1
Staphylococcus aureus [13] = assay: Antibacterial activity against methicillin-resistant Staphylococcus aureus NRS4 measured after overnight incubation by broth double-dilution method; method in brief: as §1
Staphylococcus aureus [14] = assay: Antibacterial activity against methicillin-resistant Staphylococcus aureus BRS3 measured after overnight incubation by broth double-dilution method; method in brief: as §1
Listeria monocytogenes = assay: Antibacterial activity against Listeria monocytogenes ATCC 19115 measured after overnight incubation by broth double-dilution method; method in brief: as §2
Staphylococcus aureus [15] = assay: Antibacterial activity against methicillin-resistant Staphylococcus aureus C14 measured after overnight incubation by broth double-dilution method; method in brief: as §1
Staphylococcus aureus [16] = assay: Antibacterial activity against methicillin-resistant Staphylococcus aureus C16 measured after overnight incubation by broth double-dilution method; method in brief: as §1
Staphylococcus aureus [17] = assay: Antibacterial activity against methicillin-resistant Staphylococcus aureus NRS77 measured after overnight incubation by broth double-dilution method; method in brief: as §1
Staphylococcus aureus [18] = assay: Antibacterial activity against methicillin-resistant Staphylococcus aureus USA300 measured after overnight incubation by broth double-dilution method; method in brief: as §1
Enterococcus faecium = assay: Antibacterial activity against Enterococcus faecium BM4105-RF measured after overnight incubation by broth double-dilution method; method in brief: as §1
[19] = system: Mycolicibacterium smegmatis; assay: Antibacterial activity against Mycobacterium smegmatis MC2-155 measured after overnight incubation by broth double-dilution method; conditions: str. MC2 155; method in brief: as §1
Staphylococcus aureus [20] = assay: Antibacterial activity against methicillin-resistant Staphylococcus aureus S17 measured after overnight incubation by broth double-dilution method; method in brief: as §1
Staphylococcus aureus [21] = assay: Antibacterial activity against methicillin-resistant Staphylococcus aureus USA200 measured after overnight incubation by broth double-dilution method; method in brief: as §1
Enterococcus faecalis [22] = assay: Antibacterial activity against Enterococcus faecalis ATCC 49533 measured after overnight incubation by broth double-dilution method; method in brief: as §2
Staphylococcus aureus [23] = assay: Antibacterial activity against methicillin-resistant Staphylococcus aureus USA100 measured after overnight incubation by broth double-dilution method; method in brief: as §1
Staphylococcus aureus [24] = assay: Antibacterial activity against methicillin-resistant Staphylococcus aureus G12 measured after overnight incubation by broth double-dilution method; method in brief: as §1
Staphylococcus aureus [25] = assay: Antibacterial activity against methicillin-resistant Staphylococcus aureus G1 measured after overnight incubation by broth double-dilution method; method in brief: as §1
Staphylococcus aureus [26] = assay: Antibacterial activity against methicillin-resistant Staphylococcus aureus ATCC 33591 measured after overnight incubation by broth double-dilution method; method in brief: as §1
Staphylococcus aureus [27] = assay: Antibacterial activity against methicillin-sensitive Staphylococcus aureus ATCC 6538 measured after overnight incubation by broth double-dilution method; method in brief: as §1
Staphylococcus aureus [28] = assay: Antibacterial activity against methicillin-resistant Staphylococcus aureus S14 measured after overnight incubation by broth double-dilution method; method in brief: as §1
Enterococcus faecalis [29] = assay: Antibacterial activity against Enterococcus faecalis ATCC 29212 measured after overnight incubation by broth double-dilution method; method in brief: as §2
Staphylococcus aureus [30] = assay: Antibacterial activity against methicillin-resistant Staphylococcus aureus C2 measured after overnight incubation by broth double-dilution method; method in brief: as §1
Staphylococcus aureus [31] = assay: Antibacterial activity against methicillin-resistant Staphylococcus aureus S22 measured after overnight incubation by broth double-dilution method; method in brief: as §1
Staphylococcus aureus [32] = assay: Antibacterial activity against methicillin-sensitive Staphylococcus aureus ATCC 29213 measured after overnight incubation by broth double-dilution method; method in brief: as §1

SMILES | MIC (Staphylococcus aureus [1]) [µg/mL] | MIC (Enterococcus) [µg/mL] | MIC (Staphylococcus aureus [2]) [µg/mL] | MIC (Staphylococcus aureus [3]) [µg/mL] | MIC [4] [µg/mL] | MIC (Staphylococcus aureus [5]) [µg/mL] | MIC (Staphylococcus aureus [6]) [µg/mL] | MIC (Staphylococcus aureus [7]) [µg/mL] | MIC (Staphylococcus aureus [8]) [µg/mL] | MIC (Staphylococcus aureus [9]) [µg/mL] | MIC (Staphylococcus aureus [10]) [µg/mL] | MIC (Staphylococcus aureus [11]) [µg/mL] | MIC (Staphylococcus aureus [12]) [µg/mL] | MIC (Staphylococcus aureus [13]) [µg/mL] | MIC (Staphylococcus aureus [14]) [µg/mL] | MIC (Listeria monocytogenes) [µg/mL] | MIC (Staphylococcus aureus [15]) [µg/mL] | MIC (Staphylococcus aureus [16]) [µg/mL] | MIC (Staphylococcus aureus [17]) [µg/mL] | MIC (Staphylococcus aureus [18]) [µg/mL] | also measured
O=c1c2ccccc2sn1C1CCCCC1 | 3.9 (≈ 16.7 µM) | 2 (≈ 8.57 µM) | 3.9 (≈ 16.7 µM) | 3.9 (≈ 16.7 µM) | 2 (≈ 8.57 µM) | 2 (≈ 8.57 µM) | 3.9 (≈ 16.7 µM) | 7.8 (≈ 33.4 µM) | 3.9 (≈ 16.7 µM) | 3.9 (≈ 16.7 µM) | 3.9 (≈ 16.7 µM) | 2 (≈ 8.57 µM) | 3.9 (≈ 16.7 µM) | 3.9 (≈ 16.7 µM) | 7.8 (≈ 33.4 µM) | 3.9 (≈ 16.7 µM) | 2 (≈ 8.57 µM) | 3.9 (≈ 16.7 µM) | 3.9 (≈ 16.7 µM) | 7.8 (≈ 33.4 µM) | MIC (Enterococcus faecium): > 125 µg/mL; MIC [19]: 2 µg/mL (≈ 8.57 µM); MIC (Staphylococcus aureus [20]): 7.8 µg/mL (≈ 33.4 µM); MIC (Staphylococcus aureus [21]): 7.8 µg/mL (≈ 33.4 µM); MIC (Enterococcus faecalis [22]): > 125 µg/mL; MIC (Staphylococcus aureus [23]): 7.8 µg/mL (≈ 33.4 µM); MIC (Staphylococcus aureus [24]): 3.9 µg/mL (≈ 16.7 µM); MIC (Staphylococcus aureus [25]): 2 µg/mL (≈ 8.57 µM); MIC (Staphylococcus aureus [26]): 2 µg/mL (≈ 8.57 µM); MIC (Staphylococcus aureus [27]): 7.8 µg/mL (≈ 33.4 µM); MIC (Staphylococcus aureus [28]): 0.5 µg/mL (≈ 2.14 µM); MIC (Enterococcus faecalis [29]): > 125 µg/mL; MIC (Staphylococcus aureus [30]): 3.9 µg/mL (≈ 16.7 µM); MIC (Staphylococcus aureus [31]): 7.8 µg/mL (≈ 33.4 µM); MIC (Staphylococcus aureus [32]): 3.8 µg/mL (≈ 16.3 µM)
Cc1cc(C)cc(-n2sc3ccccc3c2=O)c1 | 7.8 (≈ 30.5 µM) | 3.9 (≈ 15.3 µM) | 3.9 (≈ 15.3 µM) | 7.8 (≈ 30.5 µM) | 3.9 (≈ 15.3 µM) | 3.9 (≈ 15.3 µM) | 7.8 (≈ 30.5 µM) | 7.8 (≈ 30.5 µM) | 3.9 (≈ 15.3 µM) | 7.8 (≈ 30.5 µM) | 7.8 (≈ 30.5 µM) | 7.8 (≈ 30.5 µM) | 7.8 (≈ 30.5 µM) | 7.8 (≈ 30.5 µM) | 7.8 (≈ 30.5 µM) | 7.8 (≈ 30.5 µM) | 15.6 (≈ 61.1 µM) | 7.8 (≈ 30.5 µM) | 7.8 (≈ 30.5 µM) | 7.8 (≈ 30.5 µM) | MIC (Enterococcus faecium): 15.6 µg/mL (≈ 61.1 µM); MIC [19]: 3.9 µg/mL (≈ 15.3 µM); MIC (Staphylococcus aureus [20]): 3.9 µg/mL (≈ 15.3 µM); MIC (Staphylococcus aureus [21]): 7.8 µg/mL (≈ 30.5 µM); MIC (Enterococcus faecalis [22]): 15.6 µg/mL (≈ 61.1 µM); MIC (Staphylococcus aureus [23]): 3.9 µg/mL (≈ 15.3 µM); MIC (Staphylococcus aureus [24]): 7.8 µg/mL (≈ 30.5 µM); MIC (Staphylococcus aureus [25]): 7.8 µg/mL (≈ 30.5 µM); MIC (Staphylococcus aureus [26]): 1 µg/mL (≈ 3.92 µM); MIC (Staphylococcus aureus [27]): 7.8 µg/mL (≈ 30.5 µM); MIC (Staphylococcus aureus [28]): ≤ 0.25 µg/mL; MIC (Enterococcus faecalis [29]): 15.6 µg/mL (≈ 61.1 µM); MIC (Staphylococcus aureus [30]): 3.9 µg/mL (≈ 15.3 µM); MIC (Staphylococcus aureus [31]): 3.9 µg/mL (≈ 15.3 µM); MIC (Staphylococcus aureus [32]): 3.9 µg/mL (≈ 15.3 µM)
O=c1c2ccccc2sn1-c1ccc(Br)cc1 | 2 (≈ 6.53 µM) | 2 (≈ 6.53 µM) | 1 (≈ 3.27 µM) | 2 (≈ 6.53 µM) | 2 (≈ 6.53 µM) | 2 (≈ 6.53 µM) | 2 (≈ 6.53 µM) | 3.9 (≈ 12.7 µM) | 2 (≈ 6.53 µM) | 2 (≈ 6.53 µM) | 2 (≈ 6.53 µM) | 3.9 (≈ 12.7 µM) | 3.9 (≈ 12.7 µM) | 3.9 (≈ 12.7 µM) | 3.9 (≈ 12.7 µM) | 2 (≈ 6.53 µM) | 3.9 (≈ 12.7 µM) | 3.9 (≈ 12.7 µM) | 2 (≈ 6.53 µM) | 3.9 (≈ 12.7 µM) | MIC (Enterococcus faecium): 7.8 µg/mL (≈ 25.5 µM); MIC [19]: 0.5 µg/mL (≈ 1.63 µM); MIC (Staphylococcus aureus [20]): 3.9 µg/mL (≈ 12.7 µM); MIC (Staphylococcus aureus [21]): 3.9 µg/mL (≈ 12.7 µM); MIC (Enterococcus faecalis [22]): 15.6 µg/mL (≈ 50.9 µM); MIC (Staphylococcus aureus [24]): 2 µg/mL (≈ 6.53 µM); MIC (Staphylococcus aureus [25]): 2 µg/mL (≈ 6.53 µM); MIC (Staphylococcus aureus [26]): 0.5 µg/mL (≈ 1.63 µM); MIC (Staphylococcus aureus [27]): 2 µg/mL (≈ 6.53 µM); MIC (Staphylococcus aureus [28]): ≤ 0.25 µg/mL; MIC (Staphylococcus aureus [30]): 2 µg/mL (≈ 6.53 µM); MIC (Staphylococcus aureus [31]): 2 µg/mL (≈ 6.53 µM); MIC (Staphylococcus aureus [32]): 2 µg/mL (≈ 6.53 µM)
